# Experimental data: publication PMC3040456 (Current Chemical Genomics, 2010)
# Read-outs that look alike come from different tables or passages of the source.
# Columns and labels:
# [1] = biological target: T1, α-Galactosidase A from green coffee beans (Coffea arabica, UniProt Q42656); test: GLA enzyme kinetics assay; format: biochemical
# GLA = conditions: cited from earlier work
# human recombinant GLA = biological target: T2, human recombinant GLA (Homo sapiens, UniProt P06280); test: qHTS with human recombinant GLA; format: biochemical; conditions: human recombinant GLA screen
# T2 sequence (P06280 32-429): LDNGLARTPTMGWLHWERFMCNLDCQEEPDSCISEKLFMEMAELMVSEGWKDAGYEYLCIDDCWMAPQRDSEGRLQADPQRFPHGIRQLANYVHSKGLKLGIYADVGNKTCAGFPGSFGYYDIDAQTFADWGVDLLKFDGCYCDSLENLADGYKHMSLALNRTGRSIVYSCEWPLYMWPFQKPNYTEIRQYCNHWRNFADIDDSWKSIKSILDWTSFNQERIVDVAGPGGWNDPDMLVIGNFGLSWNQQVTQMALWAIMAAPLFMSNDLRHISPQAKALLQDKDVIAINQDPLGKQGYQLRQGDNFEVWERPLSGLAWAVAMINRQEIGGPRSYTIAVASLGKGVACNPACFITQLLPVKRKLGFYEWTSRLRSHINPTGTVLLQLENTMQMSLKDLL
# rice α-glucosidase (GAA) = test: α-glucosidase; format: biochemical; conditions: enzyme 8 nM, substrate 160 μM
# Outline: (§1)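 Enzyme (2 μl), then 23 nl test compound in DMSO, then 1 μl 4MU substrate; 30 min at 21 °C, NaOH/glycine stop (pH 11.6), fluorescence at ex 365/em 440 nm. Enzymes stored in 30% glycerol at -80°C. GC: clinical imiglucerase, 1.9 nM, 800 μM 4MU-β-Glc, citrate/phosphate pH 5.9. GAA: 8 nM, 160 μM 4MU-α-glc, same buffer titrated to pH 5.0.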
# [2] = biological target: T3, GLA in human spleen homogenate (Homo sapiens, UniProt P06280); test: qHTS with GLA in human spleen homogenate; format: biochemical; conditions: human spleen homogenate screen
# T3 sequence (P06280 32-429): T2 sequence (P06280 32-429)
# [3] = biological target: T4, human recombinant glucocerebrosidase (GC) (Homo sapiens, UniProt P04062, R534H); test: glucocerebrosidase; format: biochemical
# T4 sequence (P04062 40-536 R534H): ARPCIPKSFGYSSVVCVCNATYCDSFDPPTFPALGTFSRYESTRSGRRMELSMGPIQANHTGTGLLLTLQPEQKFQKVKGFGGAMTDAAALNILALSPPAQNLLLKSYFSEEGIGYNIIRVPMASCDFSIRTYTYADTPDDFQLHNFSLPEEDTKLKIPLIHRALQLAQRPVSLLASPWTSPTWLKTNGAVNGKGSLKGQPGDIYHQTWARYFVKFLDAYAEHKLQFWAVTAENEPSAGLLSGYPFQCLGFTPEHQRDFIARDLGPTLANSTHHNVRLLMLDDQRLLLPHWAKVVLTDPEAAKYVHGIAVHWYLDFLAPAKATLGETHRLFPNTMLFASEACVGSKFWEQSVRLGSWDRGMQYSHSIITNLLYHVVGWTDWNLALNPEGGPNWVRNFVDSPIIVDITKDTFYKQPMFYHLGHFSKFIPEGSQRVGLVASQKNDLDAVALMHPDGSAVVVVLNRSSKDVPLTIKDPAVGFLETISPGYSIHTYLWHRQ
# Outline: as §1
# [4] = biological target: T1, α-Galactosidase A from green coffee beans; test: GLA enzyme assay with 4MU-α-Gala, purified enzyme from green coffee beans; format: biochemical; conditions: for selectivity for GLA over GC (words): GLA vs GC; for inhibitory activity against GLA in qHTS and confirmation: bioactive 6,160 compound set; for IC50: read-out: IC50 for GLA, coffee bean GLA 1 nM, 40 μM 4MU-α-Gala, pH 5.9
# [5] = read-out: IC50 for GC, enzyme 1.9 nM, substrate 800 μM
# T1 sequence (Q42656 16-378): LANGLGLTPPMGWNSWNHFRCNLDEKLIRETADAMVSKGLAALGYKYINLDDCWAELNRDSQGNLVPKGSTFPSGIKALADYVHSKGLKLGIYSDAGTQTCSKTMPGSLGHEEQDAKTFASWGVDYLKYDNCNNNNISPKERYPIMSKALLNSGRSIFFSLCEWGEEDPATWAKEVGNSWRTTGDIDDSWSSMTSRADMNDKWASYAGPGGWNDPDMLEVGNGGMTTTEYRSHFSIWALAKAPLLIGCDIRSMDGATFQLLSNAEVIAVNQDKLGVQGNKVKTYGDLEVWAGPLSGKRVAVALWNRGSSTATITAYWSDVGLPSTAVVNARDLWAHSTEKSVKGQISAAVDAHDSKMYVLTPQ
compound,measurement,setting,value
"Cc1cc(=O)oc2cc(O[C@H]3O[C@H](CO)[C@H](O)[C@H](O)[C@H]3O)ccc12 [4MU-α-Gala, 4-methylumbelliferyl-α-D-galactopyranoside]",Km,[1]; pH 4.5,102 µM
same,Vmax,[1]; pH 4.5,2.76 pmol/min
same,Km,"[1]; pH 5.9, 1 nM enzyme",144 µM
same,Vmax,"[1]; pH 5.9, 1 nM enzyme",5.74 pmol/min
same,Km,"GLA; same substrate, pH 6.5",239 µM
"OC[C@H]1NC[C@H](O)[C@@H](O)[C@H]1O [DGJ, 1-deoxygalactonojirimycin]",IC50,GLA; read-out: reported IC50 value,3 nM
Cc1c(OCC(F)(F)F)ccnc1C[S+]([O-])c1nc2ccccc2[nH]1 (stereo not drawn) [lansoprazole],activity with the human enzyme,human recombinant GLA,not active
same,inhibition of GAA,rice α-glucosidase (GAA),did not inhibit GAA
same,activity with the human enzyme,[2],not active
same,IC50,[3],122000 nM
same,Ki,[1],5500 nM
same,type of inhibition,[1]; Lineweaver-burk plot,mixed type of inhibition
same,selectivity for GLA over GC (words),[4],showed selectivity for GLA over GC
same,inhibitory activity against GLA in qHTS and confirmation,[4],relatively high inhibitory activity
O=C([O-])c1ccccc1-c1c2cc(Br)c(=O)cc-2oc2[c]([Hg+])c([O-])c(Br)cc12.[Na+].[Na+].[OH-] [merbromin],inhibition of GAA,rice α-glucosidase (GAA),slightly inhibited GAA
same,IC50,[3]; [5],630 nM
same,selectivity for GLA over GC (words),[4],not selective for GLA
same,selectivity for GLA over GC (words),[4]; listed as Merbromin,more potent against GC than GLA
same,inhibitory activity against GLA in qHTS and confirmation,[4],relatively high inhibitory activity
same,IC50,[4],1380 nM
CC(=O)[O][Hg][c]1ccccc1 [phenylmercuric acetate],inhibition of GAA,rice α-glucosidase (GAA),did not inhibit GAA
same,IC50,[3]; [5],82 nM
same,selectivity for GLA over GC (words),[4],not selective for GLA
same,selectivity for GLA over GC (words),[4]; listed as Phenylmercuric acetate,significantly more potent against GC than GLA
same,inhibitory activity against GLA in qHTS and confirmation,[4],relatively high inhibitory activity
same,IC50,[4],7420 nM
C[C@H](CCC(=O)NCCS(=O)(=O)O)[C@H]1CC[C@H]2[C@@H]3[C@H](O)C[C@@H]4C[C@H](O)CC[C@]4(C)[C@H]3C[C@H](O)[C@]12C [sodium taurocholate],effect on GLA activity,[4]; titration 0.15 to 40 mM,decreased the GLA activity
